Calls of active or inactive are those of the source. The calls are words filed in the database; no cut-off is given here.

Experiment [1] concerns the target T1, Cystine/glutamate transporter (Homo sapiens) (UniProt Q9UPY5).
T1 sequence (whole entry): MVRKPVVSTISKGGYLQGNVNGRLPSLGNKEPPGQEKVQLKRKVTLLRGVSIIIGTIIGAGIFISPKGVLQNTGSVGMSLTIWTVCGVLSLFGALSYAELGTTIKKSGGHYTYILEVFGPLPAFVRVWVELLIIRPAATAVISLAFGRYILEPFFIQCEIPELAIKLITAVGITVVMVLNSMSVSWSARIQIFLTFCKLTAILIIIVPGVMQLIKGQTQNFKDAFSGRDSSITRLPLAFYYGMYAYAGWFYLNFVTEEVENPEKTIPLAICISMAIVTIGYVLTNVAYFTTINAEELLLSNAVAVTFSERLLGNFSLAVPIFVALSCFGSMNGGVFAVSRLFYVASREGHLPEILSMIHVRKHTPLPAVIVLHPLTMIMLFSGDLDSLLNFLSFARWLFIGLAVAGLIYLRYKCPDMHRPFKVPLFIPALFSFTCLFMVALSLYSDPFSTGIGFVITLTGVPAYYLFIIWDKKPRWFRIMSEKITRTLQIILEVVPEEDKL
The experiment in a line: Activity at amino acid transport system xc- in human SNB19 cells assessed as induction of L-glutamate efflux at 500 uM by fluorometric assay. It counts as cell-based. The conditions noted are these: SNB-19. The essentials:
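Paired SNB-19 coverslips were rinsed 10 min in Na+-free HBHS, then placed in a stirred cuvette (2 ml HBHS, 30 °C). NADP+ (1 mM) was added at 0 s and glutamate dehydrogenase (33 U) at 60 s, then the test substrate. L-Glu efflux was followed in real time as NADPH fluorescence. Triton X-100 (0.5%) gave total cellular L-Glu. Efflux was quantified from a cell-free standard curve.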

The target in experiment [2] is T1, Cystine/glutamate transporter (Homo sapiens). Put plainly: Inhibition of amino acid transport system xc- in human SNB19 cells assessed as [3H]L-glutamate uptake at 500 uM by liquid scintillation counting. The class given is cell-based. More on the design: scale not given: the % may be the effect or the level left. Particulars: SNB-19. In a few lines: (§1)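 Confluent SNB-19 glioma monolayers were refed 2 h before assay, then preincubated 5 min at 30 °C in Na+-free HEPES-buffered Hank's (choline Cl, pH 7.4). Test agent was added together with L-[3H]-glutamate plus unlabeled L-Glu (10–500 μM final). After 5 min at 30 °C, ice-cold washes stopped uptake. Cells were lysed in 0.4 M NaOH and counted by LSC. Results are % of control uptake.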

The target of experiment [3] is T2, Cystine/glutamate transporter (Homo sapiens, UniProt Q9UPY5).
T2 sequence (Q9UPY5 whole entry): T1 sequence (whole entry)
The experiment in a line: Competitive inhibition of [3H]L-glutamate uptake at amino acid transport system xc- in human SNB19 cells by liquid scintillation counting. The class given is cell-based, SNB-19. In a few lines: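 SNB-19 glioma monolayers were assayed in Na+-free choline-HEPES Hank's buffer, pH 7.4, at 30 °C. L-[3H]-glutamate with L-Glu (10–500 μM final) and inhibitor were added simultaneously for 5 min. Radioactivity in NaOH lysates was counted by LSC. Ki came from a replot of Km,app values, or from IC50 inhibition curves using the Cheng-Prusoff equation.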

The target of experiment [4] is T2, Cystine/glutamate transporter. The experiment in a line: Inhibition of amino acid transport system xc- in human SNB19 cells assessed as [3H]L-glutamate uptake by liquid scintillation counting. It counts as cell-based, SNB-19.
The target in experiment [5] is T1, Cystine/glutamate transporter (Homo sapiens). Put plainly: Inhibition of amino acid transport system xc- in human SNB19 cells assessed as [3H]L-glutamate uptake at 250 uM by liquid scintillation counting. It counts as cell-based. Particulars: SNB-19. Details: scale not given: the % may be the effect or the level left. The essentials:
as §1

Experiment [6] has the same target. The experiment in a line: Inhibition of [3H]L-glutamate uptake at amino acid transport system xc- in human SNB19 cells at 500 uM by liquid scintillation counting. The class given is cell-based. Particulars: SNB-19. The essentials: as §1
Experiment [7] shares this target. Particulars: SNB-19, 500 uM.
The test system of the next experiment is LRM55. The experiment in a line: Inhibition of amino acid transport system xc- in rat LRM55 cells assessed as [3H]L-glutamate uptake at 500 uM by liquid scintillation counting. Details: scale not given: the % may be the effect or the level left. It counts as cell-based.

As for `C/C(=N\Nc1ccc([N+](=O)[O-])cc1[N+](=O)[O-])c1c(C(=O)O)noc1CCc1ccc2ccccc2c1`, the result in experiment [1] was inactive. For the same compound, the Activity in experiment [2] was 45%. The Ki – broadly, the equilibrium dissociation constant of an inhibitor or competing ligand from its target – in experiment [3] stood at 113 µM. In experiment [4], the IC50 (commonly the point on the concentration scale where inhibition reaches its midpoint) is 225 µM.
As for `Cc1onc(C(=O)O)c1CC(N)P(=O)(O)O` (racemic), the Activity in experiment [5] was determined as 107%.
Same read-out and setting: with `CCc1onc(C(=O)O)c1C[C@H](N)C(=O)O` the figure was 92%; with `CCOC(=O)c1noc(C)c1/C(C)=N/NC(N)=O`, 103%.
Still for that read-out and setting: next, `C/C(=N\NC(=O)Nc1ccccc1)c1c(C(=O)O)noc1C`: 76%.
Turning to `C/C(=N\Nc1ccc([N+](=O)[O-])cc1)c1c(C(=O)O)noc1C`, the outcome in experiment [1] was inactive. Besides, in experiment [2], the Activity stood at 22%. This compound also displayed an inhibitory constant (Ki) in experiment [3] of 60 µM. In experiment [6], the inhibition (commonly the change of the read-out against control, counted positive when it falls) was 78%. Further, in experiment [4], the half-inhibitory concentration (IC50) was found to be 127 µM.
Consider `Cc1nn(-c2ccc(C(F)(F)F)cc2)c(=O)c2noc(C)c12`, for which, in experiment [2], the Activity came to 99%.
On to `C/C(=N\Nc1ccccc1)c1c(C(=O)O)noc1C`, for which the Activity in experiment [2] came to 56%. For the same compound, the inhibition in experiment [6] was found to be 44%.
As to `C/C(=N\Nc1ccc([N+](=O)[O-])cc1[N+](=O)[O-])c1c(C(=O)O)noc1C`, the result in experiment [1] was inactive. The Activity in experiment [5] is 73%; in experiment [2], 45%. The compound also displayed a Ki in experiment [3] of 147 µM. In experiment [4], the IC50 worked out at 290 µM.
As to `C/C(=N\NC(N)=O)c1c(C(=O)O)noc1C`, the Activity in experiment [5] was found to be 91%.
In the case of `C/C(=N\NS(=O)(=O)c1ccccc1)c1c(C(=O)O)noc1C`, the Activity in experiment [5] turned out to be 101%.
`Cc1onc(C(=O)O)c1C[C@H](N)C(=O)O`: in experiment [5], the Activity stood at 98%.
Take `COC(C)c1onc(C(=O)O)c1C[C@H](N)C(=O)O` (mixture of isomers): in experiment [5], the Activity came to 115%.
In the case of `Cc1nn(-c2ccc([N+](=O)[O-])cc2)c(=O)c2noc(C)c12`, the Activity in experiment [2] turned out to be 85%. The same compound gave an inhibition in experiment [6] of 15%.
As to `Cc1nn(-c2ccc(F)cc2)c(=O)c2noc(C)c12`, the Activity in experiment [2] was determined as 86%.
With `Cc1nn(-c2ccccc2)c(=O)c2noc(C)c12`, the Activity in experiment [2] is 74%. Further, the inhibition in experiment [6] was 26%.
On to `Cc1nn(-c2cccc([N+](=O)[O-])c2)c(=O)c2noc(C)c12`, for which the Activity in experiment [2] was determined as 96%.
For the compound `N[C@@H](Cc1c(C(=O)O)noc1CCc1ccccc1)C(=O)O`, in experiment [5], the Activity is 70%.
Regarding `COCc1onc(C(=O)O)c1C[C@H](N)C(=O)O`, the Activity in experiment [5] came out at 98%.
Turning to `C/C(=N\Nc1ccc([N+](=O)[O-])cc1[N+](=O)[O-])c1c(C(=O)O)noc1COCc1ccc2ccccc2c1`, the Activity in experiment [2] worked out at 95%.
Same read-out and setting: next, `COc1ccc(-n2nc(C)c3c(C)onc3c2=O)cc1`: 92%.
On to `Cc1onc(C(=O)O)c1CC(N)C(=O)O` (racemic), for which the Activity in experiment [5] turned out to be 101%.
The same measure, in the same setting: with `N[C@@H](Cc1c(C(=O)O)noc1COCc1ccccc1)C(=O)O` (racemic) the figure was 70%.
Take `Cc1nn(-c2cc(Cl)cc(Cl)c2)c(=O)c2noc(C)c12`: in experiment [2], the Activity turned out to be 89%.
Regarding `C/C(=N\Nc1cc(C(F)(F)F)cc(C(F)(F)F)c1)c1c(C(=O)O)noc1C`, the outcome in experiment [1] was inactive. Also, in experiment [2], the Activity was determined as 14%. Affinity in experiment [3] was put at a Ki of 64 µM. For the same compound, the inhibition in experiment [6] was determined as 86%. Further, the IC50 in experiment [4] was 129 µM.
In the case of `Cc1nn(-c2cc(C(F)(F)F)cc(C(F)(F)F)c2)c(=O)c2noc(C)c12`, the Activity in experiment [2] was 82%. In addition, the inhibition in experiment [6] was 18%.
As for `Cc1nn(-c2ccc(F)cc2F)c(=O)c2noc(C)c12`, the Activity in experiment [2] was 95%.
With `N[C@@H](Cc1c(C(=O)O)noc1CCc1ccc2ccccc2c1)C(=O)O`, the result in experiment [1] was inactive. The Activity in experiment [5] was found to be 37%. Moreover, the inhibitory constant (Ki) in experiment [3] stood at 52 µM. Also, the inhibition result in experiment [7] is “Active”.
Consider `CCOC(=O)c1noc(C)c1/C(C)=N/NS(=O)(=O)c1ccccc1`, for which the Activity in experiment [5] turned out to be 96%.
For `Cc1ccc(-n2nc(C)c3c(C)onc3c2=O)cc1`, in experiment [2], the Activity was 94%.
For the compound `N[C@@H](Cc1c(C(=O)O)noc1CCc1cccc2ccccc12)C(=O)O`, the result in experiment [1] was inactive. The Activity in experiment [5] came to 47%. The compound further came in with an inhibitory constant (Ki) in experiment [3] of 117 µM.
Regarding `C/C(=N\Nc1ccccc1[N+](=O)[O-])c1c(C(=O)O)noc1C`, the Activity in experiment [2] was determined as 97%.
As for `Cc1onc(O)c1C[C@H](N)C(=O)O`, in the experiment with LRM55, the Activity was determined as 95%.

The values are drawn from ChEMBL document CHEMBL1157680, “Isoxazole analogues bind the system xc- transporter: structure-activity relationship and pharmacophore model” (Bioorg Med Chem, 2010).
